MT1-MMP act inh = blockers of MT1-MMP proenzyme processing, primary screen, HT1080 RFP-PRO-GFP cells, GFP/RFP fluorescence. Matrix metalloproteinase-14 (Homo sapiens), P50281. GFP/RFP ratio fluorescence, overnight; percent of plate control window, DMSO zero. GFP/RFP ratio change, % at 20 µM. 0.061% of 360,000 active;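 active means GFP/RFP ratio change of at least 30% with cell ATP level not reduced by more than half and red fluorescence within 50% of control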
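Assay system: HT1080 cells carrying an RFP-PRO-GFP reporter | Dosing: Single dose of 20 µM compound, 1% DMSO final | Incubation: Cells overnight before dosing, compound overnight, 37 °C, 5% CO2 | Evaluation: GFP/RFP fluorescence ratio | Control set: DMSO and RFP-L50D-GFP cell wells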
TAG inh = inhibitors of triacylglycerol accumulation, primary screen, cell-based, uHTS, fluorescence, H9c2; H9c2 cells, Nile Red lipid (TAG) fluorescence; cells loaded with 200 µM oleic acid; inhibition, % at 12.5 µM; 0.66% of 230,000 active; AID 651582, 2012;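 active means pattern-corrected inhibition of lipid staining of at least 50% with the nuclear-stain viability signal not falling by more than 50%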;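 further: 0% = DMSO wells and 100% = triacsin C control wells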
sPLA2-III inh = human group III sPLA2 inhibitors, primary screen, biochemical, QFRET, BODIPY PC-A2 liposome substrate; Group 3 secretory phospholipase A2 (Homo sapiens), Q9NZ20; QFRET BODIPY PC-A2 liposome hydrolysis, fluorescence; inhibition, % at 12.2 µM; 0.56% of 370,000 active; AID 743126, 2013;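 active means inhibition above mean plus 3 SD of compounds lying within the high and low control bounds, cut at about 19% in these data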;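 further: 0% = median of test compound wells and 100% = no enzyme DMSO wells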
Target sequence (Q9NZ20 whole entry, looked up): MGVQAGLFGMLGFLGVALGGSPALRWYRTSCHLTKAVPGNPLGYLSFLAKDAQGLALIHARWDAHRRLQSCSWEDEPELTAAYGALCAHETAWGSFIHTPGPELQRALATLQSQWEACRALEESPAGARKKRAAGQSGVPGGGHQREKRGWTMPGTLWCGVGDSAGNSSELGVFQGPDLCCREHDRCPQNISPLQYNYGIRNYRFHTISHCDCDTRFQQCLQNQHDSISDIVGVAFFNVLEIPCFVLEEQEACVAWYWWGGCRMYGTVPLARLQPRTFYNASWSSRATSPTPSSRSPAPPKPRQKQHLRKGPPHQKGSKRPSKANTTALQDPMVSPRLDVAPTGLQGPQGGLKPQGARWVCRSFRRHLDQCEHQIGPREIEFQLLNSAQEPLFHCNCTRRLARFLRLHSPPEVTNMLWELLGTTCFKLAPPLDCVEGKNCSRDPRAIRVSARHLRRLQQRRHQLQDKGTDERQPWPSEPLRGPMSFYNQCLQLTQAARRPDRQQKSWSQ
Efflux pump mplx = inhibitors of Candida efflux pumps in yeast, primary screen, S. cerevisiae, Nile Red, multiplex. S. cerevisiae Candida pump triplex. inhibition, % at 10 µM. 0.44% of 330,000 active. AID 485275, 2010;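 active means plate passing quality check with inhibition over a set limit, or well fluorescence over plate mean plus 4 SD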;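 further: Nile Red retained in pooled yeast measured as flow cytometry median fluorescence; 0% = buffer negative control and 100% = Enniatin B positive control; higher means more Nile Red kept so more efflux inhibition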
Cmpd fluor yeast = flagged as fluorescent in efflux inhibitor counter-screen | 4% of 1,700 active | fluorescence ratio to DMSO, % at 10 µM | shares compounds with Efflux pump mplx | S. cerevisiae AD/pABC3, compound fluorescence, flow cytometry;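 active means fluorescence ratio to DMSO above its plate's cutoff, the plate mean ratio plus 5 SD, cut at about 210% in these data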;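 further: unstained yeast with no Nile Red so the signal is compound autofluorescence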
CaMdr1 efflux inh = inhibitors of Candida albicans Mdr1 efflux, confirmation, flow cytometry, singleplex, Cherry Pick1 set; shares compounds with Efflux pump mplx; AID 588518, 2011; S. cerevisiae AD/CaMDR1, Nile Red efflux; inhibition, % at 10 µM; 1% of 1,700 active; in the data active means inhibition above about 26%;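 further: 0% = DMSO vehicle and 100% = reference inhibitor; higher means more Nile Red retained so more efflux inhibition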
Cdr2 pump inh = inhibitors of Candida albicans Cdr2 efflux pump, confirmation, S. cerevisiae AD/CaCDR2, flow cytometry, cherry pick 1, singleplex. Nile Red retention ratio vs DMSO, % at 10 µM. AID 588520, 2011. Nile Red retention. shares compounds with Efflux pump mplx. 4% of 1,700 active; in the data active means Nile Red retention ratio vs DMSO above about 190%;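 further: higher ratio means more blocking of Cdr2 efflux of the dye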
Cdr1 pump inh = inhibitors of Candida albicans Cdr1 efflux pump, confirmation, S. cerevisiae AD/CaCDR1, flow cytometry, cherry pick 1, singleplex. Nile Red efflux. inhibition, % at 10 µM. shares compounds with Efflux pump mplx. 1% of 1,700 active. AID 588522, 2011;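 active means inhibition above the screen-wide mean plus twice its standard deviation, cut at about 32% in these data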
An asterisk follows results filed as active; . = no result shown; + = active, no number. An excerpt weighted towards active compounds, which were near 1.3% of everything screened.

SMILES | MT1-MMP act inh | TAG inh | sPLA2-III inh | Efflux pump mplx | Cmpd fluor yeast | CaMdr1 efflux inh | Cdr2 pump inh | Cdr1 pump inh
CCN(CC)c1ccc2cc(-c3nc(-c4ccc(OC)cc4)cs3)c(=O)oc2c1 | . | . | -47.6 | 6.0* | 640.5* | 0.6 | 731.5* | 1.8
Cc1ccc(S(=O)(=O)CCSc2nccn2C)cc1 | 1.5 | -11.7 | 5.9 | 3.3* | 98.3 | -0.1 | 98.7 | 0.0
CC(C)CCNC(=O)CCSCCC(=O)NCCC(C)C | 2.2 | . | -3.0 | 8.9* | 103.1 | -0.1 | 98.5 | 0.0
COc1ccc(-c2cnc(SCC(=O)Nc3cc(C)on3)n2Cc2ccco2)cc1 | 0.4 | -5.3 | -13.4 | 0.3 | . | . | . | .
Cc1cc(C)c2c(n1)sc1c(-c3ccccc3)c(C#N)c(N)nc12 | 2.9 | . | 2.3 | 17.7* | 107.2 | 0.0 | 102.9 | 0.0
O=C(NN1C(=O)/C(=C/c2cccs2)SC1=S)c1cccnc1 | -17.2 | 12.5 | 1.5 | -0.2 | 105.0 | -0.2 | 93.0 | 0.1
CN1C(=O)/C(=C/c2ccc(C(F)(F)F)cc2)Sc2ccc(C(=O)N3CCN(c4ccccn4)CC3)cc21 | 1.0 | . | -3.0 | 0.7* | 100.4 | 0.1 | 112.3 | 0.1
COc1cc(/C(C#N)=C/c2cccc3ccccc23)c([N+](=O)[O-])cc1OC | 0.7 | . | -0.5 | 5.5* | 101.4 | -0.3 | 91.4 | -0.1
NC(COCc1ccccc1)c1csc(Nc2nncc3ccccc23)n1 (configuration not stated) | -1.8 | -6.1 | 3.4 | . | . | . | . | .
CC(C)C[C@H](NC(=O)c1nc[nH]c1C(=O)N(C)Cc1ccccc1)C(=O)OC(C)(C)C | 5.0 | . | -17.9 | 0.9* | 115.7 | 1.0 | 132.8 | 1.1
CC(C)(CNC(=O)/C=C/c1ccc(F)cc1)CNC(=O)/C=C/c1ccc(F)cc1 | 14.6 | . | -35.5 | 12.6* | 105.8 | -0.3 | 102.9 | -0.1
COc1ccc(-c2cc(C(=O)N3CCCC(C(F)(F)F)C3)c3ccccc3n2)cc1OC (configuration not stated) | 1.7 | 6.9 | 2.3 | 0.4* | 104.6 | 0.0 | 110.1 | 0.1
O=C(NC(=S)NNC(=O)c1ccc(Cl)cc1Cl)c1cccnc1 | 3.7 | . | 3.1 | -0.6 | . | . | . | .
CN(Cc1ccccc1)C(=O)c1[nH]cnc1C(=O)N[C@@H](CCCCNC(=O)OC(C)(C)C)C(=O)OC(C)(C)C | 0.2 | -36.4 | . | . | . | . | . | .
COc1ccc(CCC(=O)Nc2cc(S(=O)(=O)N3CCCCC3)ccc2N(C)C)cc1 | -0.4 | -2.9 | 6.3 | 1.1* | 102.5 | -0.1 | 93.2 | -0.1
CCn1c(=O)c(=O)[nH]c2cc(C(=O)NC3CC3)ccc21 | 0.8 | . | 8.8 | 0.0 | . | . | . | .
COc1ccc(N(CC(=O)Nc2cccc([N+](=O)[O-])c2C)S(C)(=O)=O)cc1OC | 2.8 | 4.9 | -3.7 | 8.9* | 97.6 | -0.4 | 102.9 | -0.1
COc1ccc(NC(=O)Nc2cccc3c2O[C@H](CN(C)C(=O)NC2CCCCC2)[C@@H](C)CN([C@H](C)CO)C3=O)cc1 | 1.4 | -6.7 | -8.0 | 0.2 | 102.2 | -0.2 | 118.5 | 0.1
Cc1ccc2sc(N(CCCN(C)C)C(=O)c3ccc(Br)s3)nc2c1C | -5.4 | 23.2 | 5.4 | 0.9* | 104.5 | -0.1 | 280.2* | 0.0
O=S(=O)(c1ccc(NC(=S)N/N=C/c2ccc(O)c(O)c2)cc1)N1CCOCC1 | 7.0 | 7.4 | -2.9 | 0.0 | . | . | . | .
CCOc1ccc(N(CC(=O)Nc2c(C)cc(C)cc2C)C2=NC3CS(=O)(=O)CC3S2)cc1 (configuration not stated) | 5.1 | 5.9 | 4.5 | . | . | . | . | .
COC(=O)c1ccc(C2/C(=C(\O)c3cccc(OC)c3)C(=O)C(=O)N2CCCN2CCOCC2)cc1 (configuration not stated) | 2.7 | . | -1.8 | 9.7* | 115.7 | -0.2 | 96.0 | 0.1
O=C(Nc1ncn[nH]1)c1cccc(S(=O)(=O)N2CCOCC2)c1 | 2.8 | -3.2 | -6.8 | 0.5 | . | . | . | .
O=C(NCCCC1CCCC1)C1CCC(=O)N(Cc2ccc(Cl)cc2)C1 (configuration not stated) | 3.1 | 4.7 | -3.8 | 6.4* | 98.3 | -0.1 | 97.5 | 0.0
CCC(C)c1ccc(C(C)NC(=S)NC2CCCCC2)cc1 (configuration not stated) | -6.0 | -20.5 | 11.2 | 1.5* | 98.6 | -0.2 | 95.1 | -0.1
SMILES | MT1-MMP act inh | TAG inh | sPLA2-III inh | Efflux pump mplx | Cmpd fluor yeast | CaMdr1 efflux inh | Cdr2 pump inh | Cdr1 pump inh
COc1ccc(Cl)cc1NC(=O)CN1CCN(Cc2ccccc2)CC1 | 1.6 | . | 0.4 | -0.1 | . | . | . | .
CC(=O)N/C(=C\c1ccccc1)C(=O)OCc1ccccc1 | 0.5 | -2.7 | 1.0 | 1.5* | 97.0 | -0.3 | 109.9 | -0.3
O=C(C1CCCN1S(=O)(=O)c1cccc2ccccc12)N1CCN(c2ccccc2)CC1 (configuration not stated) | . | . | -11.4 | . | . | . | . | .
CCCCNC(=O)c1onc(CSc2ccncc2)c1C(=O)NCCCC | -6.9 | -3.8 | 3.4 | 0.1 | . | . | . | .
COC(=O)c1ccc(S(=O)(=O)NCc2ccc(OC)cc2)n1C | 3.7 | -7.2 | 0.5 | 2.5* | 102.2 | -0.1 | 98.1 | 0.2
Nc1ccccc1NC(=O)c1ccccc1 | 10.1 | -26.6 | 7.2 | 0.1 | . | . | . | .
O=[N+]([O-])c1ccc(Nc2ccccc2)nc1 | 1.7 | . | 7.7 | 30.2* | 96.2 | -0.1 | 107.2 | -0.1
O=c1[nH]c(C2CCN(S(=O)(=O)c3ccccc3C(F)(F)F)CC2)nc2c1nnn2Cc1cccc(F)c1 | 2.6 | . | -4.5 | 3.1* | 100.2 | -0.1 | 114.1 | 0.0
CCC/C=C(\CCC)C(NS(=O)(=O)c1cccc2cccnc12)c1ccc(C(=O)OC)cc1 (configuration not stated) | . | . | -17.1 | 0.1 | . | . | . | .
COc1ccc(NS(=O)(=O)c2cc([N+](=O)[O-])ccc2N/N=C/c2c(C)[nH]c3ccccc23)cc1 | -98.6 | -47.4 | -4.3 | . | . | . | . | .
O=C(CCC(=O)OCCCC(F)(F)C(F)(F)F)NC1CCCCC1 | 2.2 | . | . | 1.4* | 81.2 | -0.2 | 91.1 | -0.3
COc1ccc(-c2cc(C(=O)Oc3ccc([N+](=O)[O-])cc3)c3ccccc3n2)cc1 | 1.9 | 5.7 | 2.8 | 0.1 | . | . | . | .
O=C(CSc1nnc(-c2ccncc2)n1CC1CCCO1)Nc1ccccc1Cl (configuration not stated) | 0.8 | 13.4 | -4.9 | 0.5* | 99.0 | 0.0 | 107.2 | -0.1
Cc1nnsc1-c1nnc(SCC(=O)c2ccc(C#N)cc2)n1C1CC1 | 2.3 | 2.6 | -53.3 | 0.6* | 106.7 | -0.1 | 107.8 | 0.0
